This is an account of results in ChEMBL document CHEMBL3425499, “Iridoid glycosides from Barleria lupulina” (J Nat Prod, 2015).

The subject of one data set is MDA-MB-231. Kind of data set: Cytotoxicity against Stat3-activated human MDA-MB-231 cells assessed as growth inhibition at 20 ug/ml after 72 hrs by CyQuant assay. The class given is functional, cell-based. Put shortly: (§1)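 Cells were seeded at 1000 per well and grown 24 h. They were then exposed to 20 μg/mL compound for 72 h. Viability was measured by the CyQuant assay following the kit instructions and expressed relative to DMSO-treated control cells.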

The test system of the next data set is U-251. Kind of data set: Cytotoxicity against Stat3-activated human U251MG cells assessed as growth inhibition at 20 ug/ml after 72 hrs by CyQuant assay. In kind it is functional, cell-based. Put shortly:
as §1

In the next data set the test system is NIH3T3. Kind of data set: Cytotoxicity against mouse NIH/3T3 cells assessed as growth inhibition at 20 ug/ml after 72 hrs by CyQuant assay.
Data set [1] is described as follows: Antioxidant activity assessed as DPPH free radical scavenging activity measured as decoloration of a MeOH solution after 10 mins by spectrophotometry. In kind it is physicochemical. A digest of the protocol:
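Compounds were dissolved in MeOH at various concentrations and mixed with a methanolic DPPH solution. Mixtures were held 10 min in the dark, then remaining DPPH was read as absorbance at 517 nm. Scavenging was calculated against a blank of DPPH plus solvent, taken as 100%.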

In brackets after ≈: the same amount, converted by molar mass. Activity calls are given as the source filed them. No cut-off for these calls is given here.

As to `COc1ccc(/C=C\C(=O)O[C@@H]2C[C@](C)(OC(C)=O)[C@H]3[C@H](O[C@@H]4O[C@H](CO)[C@@H](O)[C@H](O)[C@H]4O)OC=C(C(=O)O)[C@H]32)cc1`, the inhibition result with MDA-MB-231, in the data set with U-251 and with NIH3T3 was “inactive” in each case.
For the molecule `O=c1c(O)c(-c2ccc(O)c(O)c2)oc2cc(O)cc(O)c12` [QUERCETIN], the half-maximal inhibitory concentration (IC50) in data set [1] is 9.52 mg/L (≈ 31.5 µM).
Turning to `COC(=O)C1=CO[C@@H](O[C@@H]2O[C@H](CO)[C@@H](O)[C@H](O)[C@H]2O)[C@H]2[C@@H]1[C@H](O)C[C@]2(C)OC(C)=O` [BARLERIN], the inhibition entry in the data set on MDA-MB-231, in the data set with U-251 and with NIH3T3 was “inactive” each time. For the same molecule, the IC50 in data set [1] was determined as 110.3 mg/L (≈ 246 µM).
As for `C[C@]1(O)C[C@@H](O)[C@@H]2C(C(=O)O)=CO[C@@H](O[C@@H]3O[C@H](CO)[C@@H](O)[C@H](O)[C@H]3O)[C@@H]21` [SHANZHISIDE], the inhibition result in the data set with MDA-MB-231, in the data set with U-251 and in the data set on NIH3T3 was “inactive” in each case. For the same molecule, in data set [1], the 50% inhibitory concentration (IC50) was determined as 78.6 mg/L (≈ 200 µM).
`O=C1O[C@H]([C@@H](O)CO)C(O)=C1O` [ASCORBIC ACID]: in data set [1], the IC50 was 7.63 mg/L (≈ 43.3 µM).
With `COC(=O)C1=CO[C@@H](O[C@@H]2O[C@H](CO)[C@@H](O)[C@H](O)[C@H]2O)[C@H]2[C@@H]1[C@H](OC(C)=O)C[C@]2(C)O`, the inhibition result with MDA-MB-231, in the data set with U-251 and in the data set with NIH3T3 was “inactive” each time. Also, the half-inhibitory concentration (IC50) in data set [1] was determined as 286.4 mg/L (≈ 639 µM).
In the case of `COC(=O)C1=CO[C@@H](O[C@@H]2O[C@H](CO)[C@@H](O)[C@H](O)[C@H]2O)[C@H]2[C@@H]1[C@H](O)C[C@]2(C)O` [SHANZHISIDE METHYL ESTER], the inhibition result in the data set with MDA-MB-231, in the data set with U-251 and in the data set with NIH3T3 was “inactive” each time. Moreover, the IC50 in data set [1] came to 97.5 mg/L (≈ 240 µM).
Take `COC(=O)C1=CO[C@@H](O[C@@H]2O[C@H](COC=O)[C@@H](O)[C@H](O)[C@H]2O)[C@H]2[C@@H]1[C@H](OC(C)=O)C[C@]2(C)OC(C)=O`: the inhibition entry in the data set with MDA-MB-231, in the data set with U-251 and with NIH3T3 was “inactive” in each case.
With `CC(=O)O[C@@]1(C)C[C@@H](O)[C@@H]2C(C(=O)O)=CO[C@@H](O[C@@H]3O[C@H](CO)[C@@H](O)[C@H](O)[C@H]3O)[C@@H]21`, the inhibition result in the data set on MDA-MB-231, with U-251 and in the data set with NIH3T3 was “inactive” each time.
With `COC(=O)C1=CO[C@@H](O[C@@H]2O[C@H](CO)[C@@H](O)[C@H](O)[C@H]2O)[C@H]2[C@@H]1[C@H](OC(C)=O)C[C@]2(C)OC(C)=O`, the inhibition entry with MDA-MB-231, in the data set with U-251 and with NIH3T3 was “inactive” in each case.
With `COC(=O)C1=CO[C@@H](O[C@@H]2O[C@H](CO)[C@@H](O)[C@H](O)[C@H]2O)[C@H]2[C@@H]1[C@H](OC(=O)/C=C/c1ccc(O)cc1)C[C@]2(C)OC(C)=O`, in data set [1], the IC50 amounted to 486.5 mg/L (≈ 818 µM).
For the molecule `C[C@]1(O)C[C@@H](O)[C@@H]2C(C(=O)O)=CO[C@@H](O[C@@H]3O[C@H](COC=O)[C@@H](O)[C@H](O)[C@H]3O)[C@@H]21`, the inhibition result in the data set on MDA-MB-231, in the data set with U-251 and in the data set with NIH3T3 was “inactive” in each case.
With `C[C@]1(O)C[C@@H](OC=O)[C@@H]2C(C(=O)O)=CO[C@@H](O[C@@H]3O[C@H](CO)[C@@H](O)[C@H](O)[C@H]3O)[C@@H]21`, the inhibition result in the data set with MDA-MB-231, in the data set on U-251 and with NIH3T3 was “inactive” each time.
For the molecule `O=C(O)c1cc(O)c(O)c(O)c1` [GALLIC ACID], in data set [1], the IC50 was determined as 2.79 mg/L (≈ 16.4 µM).
As to `C[C@]1(O)CC[C@@H]2C(C(=O)O)=CO[C@@H](O[C@@H]3O[C@H](CO)[C@@H](O)[C@H](O)[C@H]3O)[C@@H]21`, the inhibition result in the data set on MDA-MB-231, in the data set on U-251 and in the data set with NIH3T3 was “inactive” in each case.
As for `COc1ccc(/C=C/C(=O)O[C@@H]2C[C@](C)(OC(C)=O)[C@H]3[C@H](O[C@@H]4O[C@H](CO)[C@@H](O)[C@H](O)[C@H]4O)OC=C(C(=O)O)[C@H]32)cc1`, the inhibition entry with MDA-MB-231, with U-251 and in the data set on NIH3T3 was “inactive” each time.
For `COC(=O)C1=CO[C@@H](O[C@@H]2O[C@H](COC=O)[C@@H](O)[C@H](O)[C@H]2O)[C@H]2[C@@H]1[C@H](O)C[C@]2(C)OC(C)=O`, the inhibition result in the data set on MDA-MB-231, in the data set on U-251 and with NIH3T3 was “inactive” in each case.
For the molecule `COC(=O)C1=CO[C@@H](O[C@@H]2O[C@H](CO)[C@@H](O)[C@H](O)[C@H]2O)[C@@H]2[C@@](C)(OC(C)=O)CC[C@]12O`, the inhibition entry in the data set on MDA-MB-231, with U-251 and in the data set with NIH3T3 was “inactive” in each case.

The term IC50 denotes the concentration needed to halve the response being measured.
